Data on 28 compounds can be found in ChEMBL document CHEMBL4387703, “Lead optimization and biological evaluation of fragment-based cN-II inhibitors” (Eur J Med Chem, 2019).

Assay [1] concerns the target 5'-nucleotidase (Homo sapiens) (UniProt P21589). In words: Inhibition of recombinant cN-II (unknown origin) assessed as reduction in inorganic phosphate production at 200 uM pre-incubated for 10 mins followed by addition of IMP as substrate and measured after 5 mins by malachite green based assay relative to control. An outline of the steps:
(§1)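 Purified recombinant cN-II (0.1 μM final) in 50 mM imidazole pH 6.5, 500 mM NaCl and 10 mM MgCl2 was preincubated on ice with compound for 10 min. IMP (50 μM, equimolar Mg) was then added for 5 min at 37 °C.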

Assay [2] has the same target. As to the kind of experiment: Inhibition of recombinant cN-II (unknown origin) assessed as reduction in inorganic phosphate production at 1 mM pre-incubated for 10 mins followed by addition of IMP as substrate and measured after 5 mins by malachite green based assay relative to control. An outline of the steps: as §1
The target of assay [3] is T1, 5'-nucleotidase (Rattus norvegicus) (UniProt P21588).
T1 sequence (whole entry): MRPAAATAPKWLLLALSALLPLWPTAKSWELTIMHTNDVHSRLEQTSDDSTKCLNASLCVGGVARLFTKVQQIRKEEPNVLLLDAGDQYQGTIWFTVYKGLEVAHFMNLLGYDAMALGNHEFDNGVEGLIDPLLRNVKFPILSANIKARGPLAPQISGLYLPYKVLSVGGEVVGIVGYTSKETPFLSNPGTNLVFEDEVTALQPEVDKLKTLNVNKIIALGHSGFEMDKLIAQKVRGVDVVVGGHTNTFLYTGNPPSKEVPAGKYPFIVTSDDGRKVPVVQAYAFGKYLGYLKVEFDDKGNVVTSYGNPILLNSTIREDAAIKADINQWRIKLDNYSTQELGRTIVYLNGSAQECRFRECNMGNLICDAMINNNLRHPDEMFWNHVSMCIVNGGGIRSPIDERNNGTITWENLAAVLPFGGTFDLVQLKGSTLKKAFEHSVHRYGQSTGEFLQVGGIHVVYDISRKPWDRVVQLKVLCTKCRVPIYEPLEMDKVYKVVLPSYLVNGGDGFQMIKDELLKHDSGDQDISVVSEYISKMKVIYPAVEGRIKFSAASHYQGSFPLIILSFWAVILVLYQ
As to the kind of experiment: Inhibition of purified rat liver 5'-nucleotidase using IMP as substrate assessed as reduction in substrate dephosphorylation at 2 to 6 mM.

The target in assay [4] is T1, 5'-nucleotidase (Rattus norvegicus). As to the kind of experiment: Inhibition of purified rat liver 5'-nucleotidase using IMP as substrate assessed as reduction in substrate dephosphorylation at 7 to 10 mM.

Active and inactive are the calls of the source. The calls are words filed in the database; no cut-off is given here.

5'-nucleotidase (Homo sapiens), sequence (P21589 whole entry): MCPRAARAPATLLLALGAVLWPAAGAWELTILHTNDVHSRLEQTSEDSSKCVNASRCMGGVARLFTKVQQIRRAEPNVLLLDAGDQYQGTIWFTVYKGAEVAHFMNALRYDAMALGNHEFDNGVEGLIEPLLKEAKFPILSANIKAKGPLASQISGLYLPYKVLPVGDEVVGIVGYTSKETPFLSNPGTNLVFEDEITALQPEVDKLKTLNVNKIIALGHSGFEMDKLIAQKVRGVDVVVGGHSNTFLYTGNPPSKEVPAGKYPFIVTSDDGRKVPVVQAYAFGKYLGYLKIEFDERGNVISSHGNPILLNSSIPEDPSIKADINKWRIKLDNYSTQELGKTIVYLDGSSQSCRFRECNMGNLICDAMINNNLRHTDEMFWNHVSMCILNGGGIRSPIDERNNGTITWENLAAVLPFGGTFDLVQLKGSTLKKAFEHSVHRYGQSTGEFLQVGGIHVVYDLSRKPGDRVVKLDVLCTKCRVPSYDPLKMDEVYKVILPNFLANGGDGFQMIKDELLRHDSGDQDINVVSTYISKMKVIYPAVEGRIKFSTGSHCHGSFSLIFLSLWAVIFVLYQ

Turning to `O=C(Nc1ncnc2ncn(Cc3ccccc3)c12)c1cccc(-c2ccccc2)c1`, the inhibition – broadly, the percentage by which the read-out fell short of the control – in assay [1] was 52%. The same measure, in the same setting: as for `O=C(Nc1ncnc2ncn(COCc3ccccc3)c12)c1cccc(-c2ccccc2)c1`, the figure is 50%.

With `Nc1ncnc2ncn(Cc3ccccc3)c12`, the inhibition in assay [2] was determined as 26%. As for `CCOC(=O)Cn1cnc2c(NC(=O)c3ccc(-c4ccccc4-c4nn[nH]n4)cc3)ncnc21`, the inhibition in assay [1] was determined as 27%. On to `Nc1ncnc2c1ncn2COCc1ccccc1`, for which, in assay [2], the inhibition is 13%.

On to `Nc1ncnc2ncn(COCc3ccccc3)c12`, for which the inhibition result in assay [2] was “inactive”. On to `CC(=O)OCCn1cnc2c(NC(=O)c3cccc(-c4ccccc4)c3)ncnc21`, for which, in assay [1], the inhibition was determined as 62%. As for `CCOP(=O)(O)Cn1cnc(-c2cccc(-c3cccc(C(=O)Nc4ncnc5ncn(COCc6ccccc6)c45)c3)c2)c1`, the inhibition in assay [1] turned out to be 60%.

For the compound `O=C(Nc1ncnc2[nH]cnc12)c1cccc(-c2ccccc2)c1`, the inhibition in assay [1] was 68%. As for `O=C(Nc1ncnc2[nH]cnc12)c1cccc(-c2ccc(-c3nn[nH]n3)cc2)c1`, in assay [1], the inhibition was determined as 60%. In the case of `CC(C)CSC[C@H]1O[C@@H](n2cnc3c(N)ncnc32)[C@H](O)[C@@H]1O`, the inhibition in assay [3] came to 50%. With `O=C(Nc1ncnc2c1ncn2Cc1ccccc1)c1cccc(-c2ccccc2)c1`, the inhibition in assay [1] was 57%.

With `CCOC(=O)Cn1cnc2c(N)ncnc21`, the inhibition in assay [1] stood at 3%. Take `O=C(Nc1ncnc2[nH]cnc12)c1cccc(-c2ccccc2-c2nn[nH]n2)c1`: the inhibition in assay [1] worked out at 27%.

Consider `O=C(Nc1ncnc2[nH]cnc12)c1cccc(-c2cccc(-c3nn[nH]n3)c2)c1`, for which, in assay [1], the inhibition was determined as 50%. As to `CCOP(=O)(O)Cn1cnc(-c2cccc(-c3cccc(C(=O)Nc4ncnc5nc[nH]c45)c3)c2)c1`, the inhibition in assay [1] came out at 75%. On the same count and under the same terms, as for `O=C(Nc1ncnc2[nH]cnc12)c1ccc(-c2ccccc2-c2nn[nH]n2)cc1`, the figure is 10%. `O=C(Nc1ncnc2c1ncn2CCO)c1cccc(-c2ccccc2)c1`: the inhibition in assay [1] stood at 46%.

On to `O=C(Nc1ncnc2[nH]cnc12)c1ccccc1-c1ccc(-c2nn[nH]n2)cc1`, for which the inhibition in assay [1] worked out at 30%. As for `CC(C)CSC[C@H]1O[C@@H](n2cnc3c(=O)[nH]cnc32)[C@H](O)[C@@H]1O`, the inhibition in assay [4] stood at 50%.

As to `CCOP(=O)(Cn1cnc2c(N)ncnc21)OCC`, the inhibition result in assay [2] was “inactive”.

Turning to `CCOC(=O)Cn1cnc2c(NC(=O)c3cccc(-c4ccccc4)c3)ncnc21`, the inhibition in assay [1] came to 60%. As for `O=C(Nc1ncnc2c1ncn2COCc1ccccc1)c1cccc(-c2ccccc2)c1`, the inhibition in assay [1] worked out at 34%.

As to `Nc1ncnc2c1ncn2Cc1ccccc1`, the inhibition in assay [2] amounted to 23%. Take `O=C(Nc1ncnc2nc[nH]c12)c1cccc(-c2cccc(-c3cn(CP(=O)(O)O)cn3)c2)c1`: the inhibition in assay [1] amounted to 49%. For the compound `CC(=O)OCCn1cnc2c(N)ncnc21`, in assay [2], the inhibition result is “inactive”. As for `O=C(O)Cn1cnc2c(NC(=O)c3cccc(-c4ccccc4)c3)ncnc21`, the inhibition in assay [1] turned out to be 62%. `CCOP(=O)(Cn1cnc2c(NC(=O)c3cccc(-c4ccccc4)c3)ncnc21)OCC`: in assay [1], the inhibition stood at 47%.
